The source of these data is ChEMBL document CHEMBL1165881, “Synthesis and cytotoxicity evaluation of (tetrahydro-beta-carboline)-1,3,5-triazine hybrids as anticancer agents” (Eur J Med Chem, 2010).

Assay [1] relates to MCF7. Description: Cytotoxicity against human MCF7 cells after 72 hrs by MTT assay. It counts as functional, cell-based. In outline: (§1)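 Seeded at 5000–10000 cells/well, incubated at 37 °C in CO2 with compounds at a range of concentrations, controls included, in triplicate wells. After 72 h, MTT solution (5 mg/mL) added; absorbance read at 540 nm. % cytotoxicity = 100 × [1 − (X/R1)] versus control absorbance; IC50 by nonlinear regression. Values are means of at least two independent experiments, three determinations each.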
(In general: Tetrazolium assays rely on reduction of a dye to a coloured formazan, in cell work by metabolically active cells.)

Assay [2] relates to SW-620. In words: Cytotoxicity against human SW620 cells after 72 hrs by MTT assay. In kind it is functional, cell-based. A digest of the protocol: as §1
The test system of assay [3] is DU-145. Description: Cytotoxicity against human DU145 cells after 72 hrs by MTT assay. In kind it is functional, cell-based. A digest of the protocol:
as §1

In assay [4] the test system is KB. Description: Cytotoxicity against human KB cells after 72 hrs by MTT assay. It counts as functional, cell-based. A digest of the protocol:
as §1

Assay [5] has as its system PA-1. In words: Cytotoxicity against human PA1 cells after 72 hrs by MTT assay. It counts as functional, cell-based. A digest of the protocol:
as §1

Assay [6] concerns K562. Description: Cytotoxicity against human K562 cells after 72 hrs by MTT assay. It counts as functional, cell-based. A digest of the protocol:
as §1

Assay [7] has as its system MIA PaCa-2. Description: Cytotoxicity against human MIAPaCa2 cells after 72 hrs by MTT assay. In kind it is functional, cell-based. A digest of the protocol: as §1
The test system of assay [8] is A549. In words: Cytotoxicity against human […] cells after 72 hrs by MTT assay. In kind it is functional, cell-based. A digest of the protocol:
as §1

Assay [9] can be described thus: Cytotoxicity against mouse NIH/3T3 cells after 72 hrs by MTT assay. In kind it is cell-based, NIH3T3. A digest of the protocol: as §1
Where [10] appears, read: Homo sapiens, MCF7, 72 h, read-out: IC50.
The mark [11] stands for this setting: Homo sapiens, DU-145, 72 h, read-out: IC50.
Where [12] appears, read: Homo sapiens, PA-1, 72 h, read-out: IC50.
Setting [13] is: Homo sapiens, K562, 72 h, read-out: IC50.
The mark [14] stands for this setting: Mus musculus, NIH3T3, 72 h, read-out: IC50.
The mark [15] stands for this setting: Homo sapiens, SW-620, 72 h, read-out: IC50.
Setting [16] is: Homo sapiens, MIA PaCa-2, 72 h, read-out: IC50.
[17] abbreviates: Homo sapiens, A549, 72 h, read-out: IC50.

With `COC(=O)[C@@H]1Cc2c([nH]c3ccccc23)[C@H](c2ccc(OC)cc2)N1c1nc(N2CCN(C)CC2)nc(N2CCN(C)CC2)n1` (racemic), the 50% inhibitory concentration (IC50) came out at 6.06 µM in assay [1] (setting [10]); 3.32 µM in assay [2] (sw-620, read-out: IC50); 5.35 µM in assay [3] (setting [11]); 1.46 µM in assay [4] (kb); 2.72 µM in [5] (setting [12]); 7.13 µM in [6] (setting [13]). Also, the IC50 was 7.37 µM in assay [7] (mia paca-2, read-out: IC50); 6.3 µM in assay [8] (a549, read-out: IC50); 2.33 µM in assay [9] (setting [14]).

For `COC(=O)[C@H]1Cc2c([nH]c3ccccc23)[C@H](c2cc(OC)c(OC)c(OC)c2)N1c1nc(N2CCN(C)CC2)nc(N2CCN(C)CC2)n1` (relative stereo), the IC50 entry in assay [1] (mcf7) was “Not Active”; in assay [2] (setting [15]), 3.15 µM; in assay [3] (setting [11]), 2.01 µM; in assay [4] (Homo sapiens, KB, 72 h) it was 2.43 µM; in assay [5] (setting [12]), 2.75 µM; in assay [6] (setting [13]), 3 µM. For the same compound, the half-inhibitory concentration (IC50) amounted to 7.54 µM in assay [7] (setting [16]), 5.67 µM in [8] (setting [17]) and 2.17 µM in [9] (setting [14]).

With `CCN1CCN(c2nc(N3CCN(CC)CC3)nc(N3[C@H](c4ccc(OC)cc4)c4[nH]c5ccccc5c4C[C@H]3C(=O)OC)n2)CC1`, the IC50 in [1] (setting [10]) is 1.34 µM; in [2] (sw-620), “Not Active”; in assay [3] (setting [11]), 1.67 µM; in assay [4] (Homo sapiens, KB, 72 h), 1.22 µM; in assay [5] (pa-1), “Not Active”; in assay [8] (setting [17]), 1.61 µM. The half-inhibitory concentration (IC50) in [9] (setting [14]) amounted to 1.86 µM.

On to `COC(=O)[C@@H]1Cc2c([nH]c3ccccc23)[C@@H](c2ccc(C(C)C)cc2)N1c1nc(N2CCN(C)CC2)nc(N2CCN(C)CC2)n1`, for which the half-maximal inhibitory concentration (IC50) was 6.73 µM in [1] (setting [10]); 5.92 µM in assay [2] (setting [15]); “Not Active” in [3] (du-145); 3.73 µM in assay [4] (Homo sapiens, KB, 72 h); 2.89 µM in assay [5] (setting [12]); 2.24 µM in assay [6] (setting [13]). In addition, the values for the IC50 entry in [7] (mia paca-2), in assay [8] (setting [17]) and in assay [9] (setting [14]) were “Not Active”, 1.75 µM and 2.63 µM, respectively.

Turning to `COC(=O)[C@H]1Cc2c([nH]c3ccccc23)[C@H](c2ccccc2)N1c1nc(N2CCN(C)CC2)nc(N2CCN(C)CC2)n1`, the half-maximal inhibitory concentration (IC50) in assay [1] (setting [10]) is 6.21 µM; in [2] (setting [15]), 2.84 µM; in assay [3] (setting [11]), 2.81 µM; in assay [4] (Homo sapiens, KB, 72 h) it was 1.98 µM; in assay [5] (setting [12]), 1.93 µM; in assay [6] (setting [13]) it was 5.34 µM. Further, the IC50 came out at 6.11 µM in assay [7] (setting [16]) and 6 µM in [9] (setting [14]).

Consider `COC(=O)[C@H]1Cc2c([nH]c3ccccc23)[C@H](c2ccc(C)cc2)N1c1nc(N2CCN(C)CC2)nc(N2CCN(C)CC2)n1`, for which the IC50 in assay [1] (setting [10]) worked out at 5.89 µM; in assay [2] (setting [15]), 2.65 µM; in assay [3] (setting [11]), 2.14 µM; in assay [4] (Homo sapiens, KB, 72 h) it was 1.86 µM; in assay [5] (setting [12]), 6.91 µM; in [6] (setting [13]), 3.22 µM. The IC50 was found to be 7 µM in assay [7] (setting [16]), 2.34 µM in assay [8] (setting [17]) and 2.16 µM in [9] (setting [14]).

Turning to `CCCNc1nc(NCCC)nc(N2[C@@H](c3ccc(OC)cc3)c3[nH]c4ccccc4c3C[C@@H]2C(=O)OC)n1` (racemic), the IC50 entry in assay [1] (mcf7) is “Not Active”; in assay [2] (sw-620), “Not Active”; in assay [3] (du-145), “Not Active”; in [4] (Homo sapiens, KB, 72 h), 0.122 µM; in [5] (pa-1) it was “Not Active”; in [6] (k562), “Not Active”. Besides, the IC50 result in assay [7] (mia paca-2), in assay [8] (a549) and in assay [9] (nih3t3) was “Not Active” each time.

With `COC(=O)[C@H]1Cc2c([nH]c3ccccc23)[C@H](c2ccc(Cl)cc2)N1c1nc(N2CCN(C)CC2)nc(N2CCN(C)CC2)n1` (racemic), the IC50 result was “Not Active” in [1] (mcf7); 2.73 µM in [2] (setting [15]); “Not Active” in [3] (du-145); 1.98 µM in assay [4] (Homo sapiens, KB, 72 h); 6.39 µM in assay [5] (setting [12]); 5.01 µM in assay [6] (setting [13]). The IC50 in assay [7] (setting [16]) worked out at 7.12 µM; in assay [9] (setting [14]) it was 2.22 µM.

As to `CCCN1CCN(c2nc(N3CCN(CCC)CC3)nc(N3[C@H](c4ccc(OC)cc4)c4[nH]c5ccccc5c4C[C@H]3C(=O)OC)n2)CC1`, the IC50 in assay [1] (setting [10]) is 2.07 µM; in assay [2] (sw-620), “Not Active”; in assay [3] (setting [11]) it was 7.11 µM; in assay [4] (Homo sapiens, KB, 72 h), 3.54 µM; in [5] (pa-1), “Not Active”; in assay [8] (setting [17]) it was 1.67 µM. Also, the 50% inhibitory concentration (IC50) in assay [9] (setting [14]) was found to be 2.24 µM.

Regarding `COC(=O)[C@@H]1Cc2c([nH]c3ccccc23)[C@@H](c2ccc(OC)cc2)N1c1nc(N2CCN(C)CC2)nc(N2CCN(C)CC2)n1` (racemic), the IC50 is 12.4 µM in assay [1] (mcf7, read-out: IC50); 4.26 µM in assay [2] (sw-620, read-out: IC50); 10.5 µM in assay [3] (setting [11]); 1.87 µM in [4] (kb); 2.03 µM in [5] (setting [12]); “Not Active” in assay [6] (k562). Besides, the concentration for half-maximal inhibition (IC50) in assay [7] (mia paca-2, read-out: IC50) amounted to 6.35 µM; in [8] (a549, read-out: IC50), 5.67 µM; in assay [9] (nih3t3, read-out: IC50), 4.78 µM.

For `COC(=O)[C@H]1Cc2c([nH]c3ccccc23)[C@@H](c2ccccc2)N1c1nc(N2CCN(C)CC2)nc(N2CCN(C)CC2)n1`, the IC50 in assay [1] (setting [10]) amounted to 8.28 µM; in [2] (setting [15]), 3.24 µM; in assay [3] (setting [11]), 7.76 µM; in assay [4] (Homo sapiens, KB, 72 h), 1.83 µM; in assay [5] (setting [12]) it was 1.79 µM; in [6] (setting [13]), 6.45 µM. The 50% inhibitory concentration (IC50) was 5.88 µM in assay [7] (setting [16]), 8.62 µM in assay [8] (setting [17]) and 11.4 µM in assay [9] (setting [14]).

On to `COC(=O)[C@@H]1Cc2c([nH]c3ccccc23)[C@H](c2ccc(OC)cc2)N1c1nc(N2CCN(C)CC2)nc(N2CCN(C)CC2)n1`, for which the IC50 worked out at 9 µM in assay [1] (mcf7, read-out: IC50); 1.19 µM in [2] (sw-620, read-out: IC50); 10.3 µM in assay [3] (du-145, read-out: IC50); 7.54 µM in [4] (kb); 2.77 µM in assay [5] (pa-1, read-out: IC50); 4.83 µM in assay [6] (k562, read-out: IC50). Moreover, the concentration for half-maximal inhibition (IC50) in assay [7] (mia paca-2, read-out: IC50) stood at 3.62 µM; in assay [8] (a549, read-out: IC50), 3.13 µM; in assay [9] (nih3t3, read-out: IC50), 1.62 µM.

For `COC(=O)[C@@H]1Cc2c([nH]c3ccccc23)[C@H](c2ccc(C(C)C)cc2)N1c1nc(N2CCN(C)CC2)nc(N2CCN(C)CC2)n1`, the IC50 worked out at 5.93 µM in [1] (setting [10]); 1.93 µM in assay [2] (setting [15]); 2.87 µM in [3] (setting [11]); 6.88 µM in assay [4] (Homo sapiens, KB, 72 h); 0.27 µM in assay [5] (setting [12]); 6.43 µM in assay [6] (setting [13]). The IC50 in [7] (setting [16]) is 1.81 µM; in [8] (setting [17]), 1.76 µM; in assay [9] (setting [14]), 1.17 µM.

As for `COC(=O)[C@H]1Cc2c([nH]c3ccccc23)[C@H](c2ccc(OC)cc2)N1c1nc(N2CCN(C)CC2)nc(N2CCN(C)CC2)n1`, the IC50 in assay [1] (setting [10]) came to 11 µM; in assay [2] (setting [15]), 2.15 µM; in assay [3] (setting [11]), 2.58 µM; in [4] (Homo sapiens, KB, 72 h), 0.99 µM; in assay [5] (setting [12]), 2.05 µM; in assay [6] (setting [13]) it was 6 µM. Also, the values for the IC50 in assay [7] (setting [16]) and in assay [9] (setting [14]) were 6.23 µM and 3.16 µM, respectively.

With `COC(=O)[C@@H]1Cc2c([nH]c3ccccc23)[C@H](c2cc(OC)c(OC)c(OC)c2)N1c1nc(N2CCN(C)CC2)nc(N2CCN(C)CC2)n1` (racemic), the concentration for half-maximal inhibition (IC50) in assay [1] (setting [10]) came to 5.96 µM; in assay [3] (setting [11]) it was 5.22 µM; in assay [4] (Homo sapiens, KB, 72 h), 17.9 µM; in [5] (setting [12]) it was 5.32 µM; in assay [9] (setting [14]), 6.71 µM.

A word on the IC50: it is the concentration at which inhibition is half-maximal.
